Results: ChEMBL document CHEMBL1158805, “Neurotoxic meroditerpenoids from the tropical marine brown alga Stypopodium flabelliforme” (J Nat Prod, 2005)

Columns and labels:
[1] = Cytotoxicity against mouse Neuro2a cells after 48 hrs by MTT assay; type: functional; settings: N2a, read-out: LC50 (the source's name)
In short: (§1)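 Cells seeded at 6000/well in RPMI 1640 with 10% FBS. After 24 h, compound in DMSO, diluted in serum-free medium, was added (DMSO under 1% final). Viability was read by MTT reduction after 48 h, giving LC50.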

NCI-H460 = test: Cytotoxicity against human NCI-H460 cells after 48 hrs by MTT assay; type: functional; settings: NCI-H460, 48 h, read-out: LC50 (the source's name); in short: as §1
Neuro2a = test: Inhibition of voltage-gated sodium channel in mouse Neuro2a cells after 22 hrs; type: cell-based
[2] = Increase in calcium influx in Sprague-Dawley rat CGN measured every 6 seconds for 24 mins by FLIPR assay; type: functional
In short: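 Cerebellar granule neurons from 8-day-old Sprague-Dawley rat cerebella were used at 10-13 days in culture. Cells were loaded 1 h at 37 °C with 4 µM fluo-3 AM and 0.04% pluronic acid in Locke's buffer (pH 7.4), washed, then read by FLIPR (488 nm excitation, 500-560 nm emission). Baseline was read every 3 s for 1 min, readings stayed at 3 s for 2 min after addition, then every 6 s, 24 min total. Response was AUC (trapezoid rule); EC50 came from a logistic fit.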

[3] = Cytotoxicity against Sprague-Dawley rat CGN assessed as LDH efflux after 2 hrs; settings: CGN (primary cells from Sprague-Dawley rat), read-out: LC50
In short: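 Primary cerebellar granule neurons from 8-day-old Sprague-Dawley rats in BME with 25 mM KCl, 10 µM cytosine arabinoside added after 18-24 h, used at 10-13 days in culture. Washed into Locke's buffer (pH 7.4, 1% DMSO) and exposed to compound (1-100 µM) for 2 h at 22 °C. LDH released to medium assayed. Logistic fit of concentration-response; triplicate, repeated twice.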

[4] = Cytotoxicity against Sprague-Dawley rat CGN assessed as LDH efflux after 2 hrs in presence of tetrodotoxin; type: ADME
Artemia salina = test: Toxicity in Artemia salina after 24 hrs; type: organism-based; settings: in vivo
In short: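 About 15 hatched Artemia salina per well in roughly 5 mL of artificial seawater, with sample added in 50 µL EtOH. Held 24 h at 28 °C, then live and dead shrimp counted. Run in duplicate.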

## COc1c(C)cc(O)c2c1C[C@H]1[C@@]3(C)CC[C@H]4C(C)(C)[C@@H](O)CC[C@@]4(C)[C@H]3CC[C@]21C [FLABELLINOL]
[1]
  CC50: 2 µM
NCI-H460
  CC50: 9 µM
Neuro2a
  Activity: 2 µM

## CC1=CC(=O)C(=O)C2=C1O[C@@]1(C2)[C@@H](C)CC[C@@H]2[C@@]3(C)CC[C@H](O)C(C)(C)C3CC[C@]21C (stereo partly specified) [STYPOLDIONE]
[2]
  EC50: 27.8 µM
[3]
  CC50 at 2 h: 37.4 µM
[4]
  Activity: Active

## COC1=CC(C)=C2O[C@@]3(CC2(OO)C1=O)[C@@H](O)CC[C@@H]1[C@@]2(C)CC[C@H](O)C(C)(C)[C@@H]2CC[C@]13C (stereo partly specified) [STYPOHYDROPEROXIDE]
[1]
  CC50: > 21 µM
NCI-H460
  CC50: > 25 µM

## CC1=CC(=O)C2=C(C[C@H]3[C@@]4(C)CC[C@H]5C(C)(C)[C@@H](O)CC[C@@]5(C)[C@H]4CC[C@]23C)C1=O [FLABELLINONE]
[1]
  CC50: 2 µM
NCI-H460
  CC50: 14 µM
Neuro2a
  Activity: 7 µM

## Cc1cc(O)cc2c1O[C@]1(C)CC[C@@H]3[C@](C)(CC[C@H]4C(C)(C)[C@@H](O)CC[C@]34C)[C@H]1C2
[1]
  CC50: 2 µM
NCI-H460
  CC50: 24 µM
Artemia salina
  LC90: 24 µM
Neuro2a
  Activity: 0.7 µM

## C[C@H]1CC[C@@H]2[C@@]3(C)CC[C@H](O)C(C)(C)[C@@H]3CC[C@@]2(C)[C@]12Cc1c(O)c(O)cc(C=O)c1O2
[2]
  EC50: 100 µM
